Experimental data from ChEMBL document CHEMBL3861962 (Eur J Med Chem, 2016).

Legend:
Cytochrome P450 3A4 [1] = biological target: T1, Cytochrome P450 3A4 (Homo sapiens, UniProt P08684); assay: Drug level assessed as human recombinant CYP3A4-mediated compound formation treated with 4-(1,1,1,3,3,3-Hexafluoro-2-methoxypropan-2-yl)-N-(6-(2-hydroxyethoxy)-5-(2-methoxyphenoxy)-2,2'-bipyrimidin-4-yl)benzenesulfonamide at 5 uM in presence of NADPH after 30 mins by LC-MS/MS analysis; assay type: ADME; conditions: recombinant enzyme, 0.5 h
Procedure, shortened: (§1)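 Substrate at 5 μM final in 100 mM potassium phosphate, pH 7.4, incubated with human liver microsomes or baculovirus-expressed recombinant CYP3A4, 2D6 or 2C9. Reaction started with 1 mM NADPH and run 0, 15 and 30 min at 37 °C. Stopped with ice-cold acetonitrile containing labetalol internal standard, then centrifuged. Supernatant analysed by LC-MS/MS on a C18 column at 40 °C. Blank was enzyme without substrate.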

[2] = Drug level in human liver microsomes treated with 4-(1,1,1,3,3,3-Hexafluoro-2-methoxypropan-2-yl)-N-(6-(2-hydroxyethoxy)-5-(2-methoxyphenoxy)-2,2'-bipyrimidin-4-yl)benzenesulfonamide at 5 uM in presence of NADPH after 30 mins by LC-MS/MS analysis; assay type: ADME; conditions: 0.5 h; procedure, shortened: as §1
[3] = Retention time of the compound; assay type: physicochemical
[4] = Drug level in human liver microsomes treated with 4-(1,1,1,2,3,3,3-Heptafluoropropan-2-yl)-N-(6-(2-hydroxyethoxy)-5-(2-methoxyphenoxy)-2,2'-bipyrimidin-4-yl)benzenesulfonamide at 5 uM in presence of NADPH after 30 mins by LC-MS/MS analysis; assay type: ADME; conditions: 0.5 h; procedure, shortened: as §1
Cytochrome P450 3A4 [5] = biological target: T1, Cytochrome P450 3A4; assay: Drug level assessed as human recombinant CYP3A4-mediated compound formation treated with 4-(1,1,1,2,3,3,3-Heptafluoropropan-2-yl)-N-(6-(2-hydroxyethoxy)-5-(2-methoxyphenoxy)-2,2'-bipyrimidin-4-yl)benzenesulfonamide at 5 uM in presence of NADPH after 30 mins by LC-MS/MS analysis; assay type: ADME; conditions: recombinant enzyme, 0.5 h; procedure, shortened: as §1
Cytochrome P450 3A4 [6] = biological target: T1, Cytochrome P450 3A4; assay: Drug level assessed as human recombinant CYP3A4-mediated compound formation treated with bosentan at 5 uM in presence of NADPH after 30 mins by LC-MS/MS analysis; assay type: ADME; conditions: recombinant enzyme, 0.5 h; procedure, shortened: as §1
[7] = Drug level in human liver microsomes treated with bosentan at 5 uM in presence of NADPH after 30 mins by LC-MS/MS analysis; assay type: ADME; conditions: 0.5 h; procedure, shortened: as §1

T1 sequence (P08684 whole entry): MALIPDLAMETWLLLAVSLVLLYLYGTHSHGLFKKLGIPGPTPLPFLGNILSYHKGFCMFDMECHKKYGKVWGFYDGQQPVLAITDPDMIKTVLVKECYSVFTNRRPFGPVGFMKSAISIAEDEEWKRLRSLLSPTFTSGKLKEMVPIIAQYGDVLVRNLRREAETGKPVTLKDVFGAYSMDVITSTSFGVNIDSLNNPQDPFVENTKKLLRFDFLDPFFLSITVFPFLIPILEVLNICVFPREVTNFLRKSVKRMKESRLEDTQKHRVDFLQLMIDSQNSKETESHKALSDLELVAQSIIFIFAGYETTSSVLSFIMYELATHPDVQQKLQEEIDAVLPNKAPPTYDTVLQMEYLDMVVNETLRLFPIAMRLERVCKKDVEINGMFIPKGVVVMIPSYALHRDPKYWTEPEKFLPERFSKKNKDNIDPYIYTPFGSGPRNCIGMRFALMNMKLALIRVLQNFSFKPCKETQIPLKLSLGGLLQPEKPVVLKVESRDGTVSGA

| Structure (SMILES) | Drug metabolism (Cytochrome P450 3A4 [1]) | Drug metabolism [2] | Retention_time [3] [min] | Drug metabolism [4] | Drug metabolism (Cytochrome P450 3A4 [5]) | Drug metabolism (Cytochrome P450 3A4 [6]) | Drug metabolism [7] |
| --- | --- | --- | --- | --- | --- | --- | --- |
| COC(c1ccc(S(=O)(=O)Nc2nc(-c3ncccn3)nc(OCCO)c2Oc2ccccc2O)cc1)(C(F)(F)F)C(F)(F)F | Metabolite_Detected | Metabolite_Detected | 5.14 | – | – | – | – |
| O=S(=O)(Nc1nc(-c2ncccn2)nc(OCCO)c1Oc1ccccc1O)c1ccc(C(F)(C(F)(F)F)C(F)(F)F)cc1 | – | – | 5.27 | Metabolite_Detected | Metabolite_Detected | – | – |
| CCOc1nc(-c2ncccn2)nc(NS(=O)(=O)c2ccc(C(C)(C)C)cc2)c1Oc1ccccc1O | – | – | 5.52 | – | – | – | – |
| CC(C)(C)c1ccc(S(=O)(=O)Nc2nc(-c3ncccn3)nc(OCCO)c2Oc2ccccc2O)cc1 | – | – | 4.73 | – | – | Metabolite_Detected | Metabolite_Detected |
